According to PMC6606825 (Journal of Ginseng Research, 2018):
Marks after values point to notes of the source that are not given here.

Assay: Pharmacokinetics of CK and its metabolite 20
Assay type: in vivo, healthy Chinese volunteers
Summary of the method: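 Healthy adults given one oral tablet dose fasting (overnight, or 10 h in a crossover food-effect arm); 30 subjects from the 100/200/400 mg groups were pooled with 24 from 200 mg fasting periods. Plasma was stored at −70°C, extracted with MTBE plus internal standards and assayed by LC-MS/MS. Cmax was observed and AUClast calculated by linear trapezoid, each divided by dose. The metabolite/parent ratio was also calculated. Genotyping used Sequenom MassARRAY, and log-transformed values were compared by one-way ANOVA.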

20(S)-PPD AUClast/D (CFTR rs2106155 CC, mean (SD)): 0.76 (0.87)
20(S)-PPD Cmax/D (CFTR rs2106155 CC, mean (SD)): 0.02 (0.02)
Ratio 20(S)-PPD/CK AUClast/D (CFTR rs2106155 CC, mean (SD)): 3.73 (6.73) %
Ratio 20(S)-PPD/CK Cmax/D (CFTR rs2106155 CC, mean (SD)): 0.80 (1.29) %
20(S)-PPD AUClast/D (CFTR rs2237726 CC, mean (SD)): 0.72 (0.85)
20(S)-PPD Cmax/D (CFTR rs2237726 CC, mean (SD)): 0.02 (0.02)
Ratio 20(S)-PPD/CK AUClast/D (CFTR rs2237726 CC, mean (SD)): 3.53 (6.59) %
Ratio 20(S)-PPD/CK Cmax/D (CFTR rs2237726 CC, mean (SD)): 0.80 (1.27) %
20(S)-PPD AUClast/D (CFTR rs2237726 CT, mean (SD)): 0.84 (0.78)
20(S)-PPD Cmax/D (CFTR rs2237726 CT, mean (SD)): 0.03 (0.03)
Ratio 20(S)-PPD/CK AUClast/D (CFTR rs2237726 CT, mean (SD)): 4.43 (5.17) %
Ratio 20(S)-PPD/CK Cmax/D (CFTR rs2237726 CT, mean (SD)): 1.42 (2.13) %
20(S)-PPD AUClast/D (CFTR rs2237726 TT, mean (SD)): 1.10 (0.47)
20(S)-PPD Cmax/D (CFTR rs2237726 TT, mean (SD)): 0.03 (0.02)
Ratio 20(S)-PPD/CK AUClast/D (CFTR rs2237726 TT, mean (SD)): 7.40 (10.14) %
Ratio 20(S)-PPD/CK Cmax/D (CFTR rs2237726 TT, mean (SD)): 1.63 (2.04) %
20(S)-PPD AUClast/D (CFTR rs4148711 AA, mean (SD)): 0.97 (0.49)
20(S)-PPD Cmax/D (CFTR rs4148711 AA, mean (SD)): 0.04 (0.02)
Ratio 20(S)-PPD/CK AUClast/D (CFTR rs4148711 AA, mean (SD)): 5.87 (7.37) %
Ratio 20(S)-PPD/CK Cmax/D (CFTR rs4148711 AA, mean (SD)): 1.40 (1.51) %
20(S)-PPD AUClast/D (CFTR rs4148711 AT, mean (SD)): 0.90 (0.98)
20(S)-PPD Cmax/D (CFTR rs4148711 AT, mean (SD)): 0.03 (0.04)
Ratio 20(S)-PPD/CK AUClast/D (CFTR rs4148711 AT, mean (SD)): 4.70 (7.26) %
Ratio 20(S)-PPD/CK Cmax/D (CFTR rs4148711 AT, mean (SD)): 1.40 (2.23) %
20(S)-PPD AUClast/D (CFTR rs4148711 TT, mean (SD)): 0.63 (0.57)
20(S)-PPD Cmax/D (CFTR rs4148711 TT, mean (SD)): 0.02 (0.02)
Ratio 20(S)-PPD/CK AUClast/D (CFTR rs4148711 TT, mean (SD)): 2.87 (3.42) %
Ratio 20(S)-PPD/CK Cmax/D (CFTR rs4148711 TT, mean (SD)): 0.66 (0.71) %
20(S)-PPD AUClast/D (NR1I2 rs1464602 AA, mean (SD)): 0.69 (0.50)
20(S)-PPD Cmax/D (NR1I2 rs1464602 AA, mean (SD)): 0.02 (0.02)
Ratio 20(S)-PPD/CK AUClast/D (NR1I2 rs1464602 AA, mean (SD)): 3.33 (3.32) %
Ratio 20(S)-PPD/CK Cmax/D (NR1I2 rs1464602 AA, mean (SD)): 0.85 (0.79) %
20(S)-PPD AUClast/D (NR1I2 rs1464602 AG, mean (SD)): 0.85 (0.89)
20(S)-PPD Cmax/D (NR1I2 rs1464602 AG, mean (SD)): 0.03 (0.03)
Ratio 20(S)-PPD/CK AUClast/D (NR1I2 rs1464602 AG, mean (SD)): 3.45 (6.88) %
Ratio 20(S)-PPD/CK Cmax/D (NR1I2 rs1464602 AG, mean (SD)): 0.80 (1.32) %
20(S)-PPD AUClast/D (NR1I2 rs1464602 GG, mean (SD)): 1.09 (1.05)
20(S)-PPD Cmax/D (NR1I2 rs1464602 GG, mean (SD)): 0.04 (0.04)
Ratio 20(S)-PPD/CK AUClast/D (NR1I2 rs1464602 GG, mean (SD)): 7.81 (8.88) %
Ratio 20(S)-PPD/CK Cmax/D (NR1I2 rs1464602 GG, mean (SD)): 2.40 (3.04) %
20(S)-PPD AUClast/D (NR1I2 rs1523127 AA, mean (SD)): 0.87 (0.86)
20(S)-PPD Cmax/D (NR1I2 rs1523127 AA, mean (SD)): 0.03 (0.03)
Ratio 20(S)-PPD/CK AUClast/D (NR1I2 rs1523127 AA, mean (SD)): 4.60 (7.04) %
Ratio 20(S)-PPD/CK Cmax/D (NR1I2 rs1523127 AA, mean (SD)): 1.27 (1.98) %
20(S)-PPD AUClast/D (NR1I2 rs1523127 CA, mean (SD)): 0.73 (0.52)
20(S)-PPD Cmax/D (NR1I2 rs1523127 CA, mean (SD)): 0.02 (0.02)
Ratio 20(S)-PPD/CK AUClast/D (NR1I2 rs1523127 CA, mean (SD)): 3.64 (3.52) %
Ratio 20(S)-PPD/CK Cmax/D (NR1I2 rs1523127 CA, mean (SD)): 0.87 (0.80) %
20(S)-PPD AUClast/D (NR1I2 rs1523127 CC, n = 1): 0.32 (−) ^2)
20(S)-PPD Cmax/D (NR1I2 rs1523127 CC, n = 1): 0.01 (−) ^2)
Ratio 20(S)-PPD/CK AUClast/D (NR1I2 rs1523127 CC, n = 1): 1.14 (−) ^2) %
Ratio 20(S)-PPD/CK Cmax/D (NR1I2 rs1523127 CC, n = 1): 0.22 (−) ^2) %
20(S)-PPD AUClast/D (NR1I2 rs2276707 CC, mean (SD)): 0.79 (0.54)
20(S)-PPD Cmax/D (NR1I2 rs2276707 CC, mean (SD)): 0.03 (0.02)
Ratio 20(S)-PPD/CK AUClast/D (NR1I2 rs2276707 CC, mean (SD)): 5.07 (6.48) %
Ratio 20(S)-PPD/CK Cmax/D (NR1I2 rs2276707 CC, mean (SD)): 1.15 (1.37) %
20(S)-PPD AUClast/D (NR1I2 rs2276707 CT, mean (SD)): 0.79 (0.77)
20(S)-PPD Cmax/D (NR1I2 rs2276707 CT, mean (SD)): 0.03 (0.03)
Ratio 20(S)-PPD/CK AUClast/D (NR1I2 rs2276707 CT, mean (SD)): 3.49 (4.74) %
Ratio 20(S)-PPD/CK Cmax/D (NR1I2 rs2276707 CT, mean (SD)): 1.12 (1.87) %
20(S)-PPD AUClast/D (NR1I2 rs2276707 TT, mean (SD)): 1.04 (1.19)
20(S)-PPD Cmax/D (NR1I2 rs2276707 TT, mean (SD)): 0.03 (0.03)
Ratio 20(S)-PPD/CK AUClast/D (NR1I2 rs2276707 TT, mean (SD)): 5.91 (10.37) %
Ratio 20(S)-PPD/CK Cmax/D (NR1I2 rs2276707 TT, mean (SD)): 1.27 (1.99) %
20(S)-PPD AUClast/D (NR1I2 rs2472682 AA, mean (SD)): 1.08 (1.14)
20(S)-PPD Cmax/D (NR1I2 rs2472682 AA, mean (SD)): 0.04 (0.04)
Ratio 20(S)-PPD/CK AUClast/D (NR1I2 rs2472682 AA, mean (SD)): 7.47 (9.73) %
Ratio 20(S)-PPD/CK Cmax/D (NR1I2 rs2472682 AA, mean (SD)): 2.06 (2.76) %
20(S)-PPD AUClast/D (NR1I2 rs2472682 CA, mean (SD)): 0.66 (0.50)
20(S)-PPD Cmax/D (NR1I2 rs2472682 CA, mean (SD)): 0.02 (0.02)
Ratio 20(S)-PPD/CK AUClast/D (NR1I2 rs2472682 CA, mean (SD)): 2.12 (1.73) %
Ratio 20(S)-PPD/CK Cmax/D (NR1I2 rs2472682 CA, mean (SD)): 0.59 (0.51) %
20(S)-PPD AUClast/D (NR1I2 rs2472682 CC, mean (SD)): 0.87 (0.59)
20(S)-PPD Cmax/D (NR1I2 rs2472682 CC, mean (SD)): 0.03 (0.02)
Ratio 20(S)-PPD/CK AUClast/D (NR1I2 rs2472682 CC, mean (SD)): 5.01 (4.45) %
Ratio 20(S)-PPD/CK Cmax/D (NR1I2 rs2472682 CC, mean (SD)): 1.17 (0.97) %
20(S)-PPD AUClast/D (NR1I2 rs6785049 AA, mean (SD)): 0.75 (0.59)
20(S)-PPD Cmax/D (NR1I2 rs6785049 AA, mean (SD)): 0.03 (0.02)
Ratio 20(S)-PPD/CK AUClast/D (NR1I2 rs6785049 AA, mean (SD)): 5.90 (7.79) %
Ratio 20(S)-PPD/CK Cmax/D (NR1I2 rs6785049 AA, mean (SD)): 1.37 (1.63) %
20(S)-PPD AUClast/D (NR1I2 rs6785049 AG, mean (SD)): 0.72 (0.54)
20(S)-PPD Cmax/D (NR1I2 rs6785049 AG, mean (SD)): 0.03 (0.02)
Ratio 20(S)-PPD/CK AUClast/D (NR1I2 rs6785049 AG, mean (SD)): 2.64 (2.47) %
Ratio 20(S)-PPD/CK Cmax/D (NR1I2 rs6785049 AG, mean (SD)): 0.69 (0.58) %
20(S)-PPD AUClast/D (NR1I2 rs6785049 GG, mean (SD)): 1.11 (1.21)
20(S)-PPD Cmax/D (NR1I2 rs6785049 GG, mean (SD)): 0.04 (0.04)
Ratio 20(S)-PPD/CK AUClast/D (NR1I2 rs6785049 GG, mean (SD)): 6.66 (9.43) %
Ratio 20(S)-PPD/CK Cmax/D (NR1I2 rs6785049 GG, mean (SD)): 1.98 (2.90) %
20(S)-PPD AUClast/D (NR1I2 rs7643645 AA, mean (SD)): 0.95 (0.87)
20(S)-PPD Cmax/D (NR1I2 rs7643645 AA, mean (SD)): 0.03 (0.03)
Ratio 20(S)-PPD/CK AUClast/D (NR1I2 rs7643645 AA, mean (SD)): 5.31 (8.06) %
Ratio 20(S)-PPD/CK Cmax/D (NR1I2 rs7643645 AA, mean (SD)): 1.16 (1.57) %
20(S)-PPD AUClast/D (NR1I2 rs7643645 AG, mean (SD)): 0.66 (0.76)
20(S)-PPD Cmax/D (NR1I2 rs7643645 AG, mean (SD)): 0.03 (0.03)
Ratio 20(S)-PPD/CK AUClast/D (NR1I2 rs7643645 AG, mean (SD)): 3.34 (5.02) %
Ratio 20(S)-PPD/CK Cmax/D (NR1I2 rs7643645 AG, mean (SD)): 1.21 (2.09) %
20(S)-PPD AUClast/D (NR1I2 rs7643645 GG, mean (SD)): 1.14 (0.42)
20(S)-PPD Cmax/D (NR1I2 rs7643645 GG, mean (SD)): 0.04 (0.02)
Ratio 20(S)-PPD/CK AUClast/D (NR1I2 rs7643645 GG, mean (SD)): 4.98 (4.18) %
Ratio 20(S)-PPD/CK Cmax/D (NR1I2 rs7643645 GG, mean (SD)): 1.03 (0.83) %
SMILES: CC(C)=CCC[C@](C)(O)[C@H]1CC[C@]2(C)[C@@H]1[C@H](O)C[C@@H]1[C@@]3(C)CC[C@H](O)C(C)(C)[C@@H]3CC[C@]12C [20(S)-PPD, 20(S)-protopanaxadiol]
